MrgX1 ag – agonists of human MrgX1 receptor, primary screen, HEK293 cells, Fluo-4 calcium flux; Mas-related G-protein coupled receptor member X1 (Homo sapiens), Q96LB2; Fluo-4 calcium fluorescence, agonist mode; stronger effect = higher value; B-score at 10 µM; 310,000 compounds, 0.44% hits; AID 588627, 2011;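 active = calcium response B-score plate-corrected fluorescence ratio at least 3 library SD, with starting fluorescence B-score inside 5 SD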
Target sequence (Q96LB2 whole entry, looked up): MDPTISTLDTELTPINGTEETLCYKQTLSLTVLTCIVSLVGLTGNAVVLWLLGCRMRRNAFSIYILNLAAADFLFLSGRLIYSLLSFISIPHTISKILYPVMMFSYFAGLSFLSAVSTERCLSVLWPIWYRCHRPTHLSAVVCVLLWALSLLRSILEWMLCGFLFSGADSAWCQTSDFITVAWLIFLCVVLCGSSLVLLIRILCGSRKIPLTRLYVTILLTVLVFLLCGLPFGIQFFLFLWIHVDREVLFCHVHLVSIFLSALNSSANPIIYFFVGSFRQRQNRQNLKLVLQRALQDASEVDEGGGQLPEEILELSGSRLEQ
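Material – MrgX1-expressing HEK293 cells · Input – 15,000 cells seeded per well · Dosing – compound as first of three additions · Times – overnight seeding, then 1 h dark dye loading · Measured by – kinetic Fluo-4 NW fluorescence of intracellular calcium · Read-out – B-scored fluorescence response ratio · Benchmarks – positive and negative control wells on each plate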
RGS4 pot – RGS4 potentiators or activators, primary screen, cell-based, HEK293 M3R inducible RGS4, calcium flux; carbachol calcium flux Fluo4; stronger effect = lower value; B-score at 10 µM; 310,000 compounds, 0.92% hits; AID 463111, 2010;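 active = B-score of the integrated calcium signal more than 4 SD below the library mean, with starting fluorescence not abnormally high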;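 note: negative B-score means reduced calcium response which marks RGS4 activation or potentiation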
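test system = M3R-expressing HEK293 line, RGS4 induced by doxycycline | probe or stimulus = carbachol at ECmax as muscarinic agonist stimulus | timing = dye loading 30 min 37 °C, buffer rest 30 min RT | signal = calcium dye Fluo4 fluorescence | evaluation = B score from integrated fluorescence ratio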
RGS4 inh – RGS4 inhibitors, primary screen, cell-based, HEK293 M3R inducible RGS4, calcium flux. B-score at 10 µM. Regulator of G-protein signaling 4 (Homo sapiens), P49798. 310,000 compounds, 0.45% hits. Fluo-4 calcium flux; stronger effect = higher value; triggered by carbachol at its EC20;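 active = B-score, a plate-corrected calcium signal, over three deviations above library mean, with baseline fluorescence within five deviations of library mean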;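 note: RGS4 expression induced by doxycycline in cells with stable M3 receptor; B-score is computed from the integrated fluorescence ratio over baseline after carbachol; higher B-score means a larger calcium signal and so more RGS4 inhibition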
Target sequence (P49798 whole entry, looked up): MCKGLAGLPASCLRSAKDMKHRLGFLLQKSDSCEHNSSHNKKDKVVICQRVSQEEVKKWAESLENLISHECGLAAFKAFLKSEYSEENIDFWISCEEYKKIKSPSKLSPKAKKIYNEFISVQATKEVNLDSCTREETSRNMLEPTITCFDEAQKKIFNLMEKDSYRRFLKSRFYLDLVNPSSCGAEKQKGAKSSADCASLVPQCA
MrgX1 antag – antagonists of human MrgX1 receptor, primary screen, HEK293 cells, Fluo-4 calcium flux. B-score at 10 µM. AID 588676, 2011. 310,000 compounds, 1.3% hits. BAM8-22 antagonism; stronger effect = lower value;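 active = calcium-response B-score plate-corrected more than 3 library SD below zero, starting fluorescence within 5 deviations, no agonist response on first addition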;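 note: peak minus trough fluorescence over baseline after final BAM8-22 challenge near maximal dose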
MrgX1 PAM – positive allosteric modulators of MrgX1, primary screen, HEK293 cells, Fluo-4 calcium flux. Mas-related G-protein coupled receptor member X1 (Homo sapiens), Q96LB2. FDSS; stronger effect = higher value. B-score at 10 µM. 310,000 compounds, 0.63% hits. AID 588675, 2011;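 active = plate-corrected calcium response at least 3 library SD above typical, normal starting fluorescence, not activating the receptor alone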;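 note: compound read alongside a low EC10 to EC30 dose of BAM8-22 agonist; peak minus trough fluorescence over baseline measured at the second addition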
Hits are given with their value; – = inactive; · = not tested or not shown. Only some compounds are listed: those with a hit (about 3.5% of all), similar ones and a draw of the others.

SMILES	MrgX1 ag	RGS4 pot	RGS4 inh	MrgX1 antag	MrgX1 PAM
OC1(c2cccs2)CN(c2ccc(Cl)cc2)C2=[N+]1CCCC2 (stereo not given)	–	-9.1	–	–	–
c1coc(C2Nc3cccc4cccc(c34)N2)c1	–	–	7.2	–	–
CSc1ncccc1C(=O)N1CCCC(Nc2ccc(C)c(C)c2)C1 (stereo not given)	–	–	–	–	–
Nc1nc2c(s1)CCc1c-2cnn1-c1ccccc1	33	–	–	–	–
CCOC(=O)NN=C1CCC(c2ccccc2)CC1 (stereo not given)	–	–	–	–	–
COCCNC(=S)N/N=C/c1ccc(OCc2ccc(C(=O)OC)cc2)c(OC)c1	–	–	–	-4.9	–
O=C(Nc1ccccc1-c1ccccc1)NC1CC2CCCC(C1)N2CCc1ccccc1 (stereo not given)	–	-7.1	–	–	–
C=CCN(CC=C)C(=O)c1ccc(OC2CCN(C(C)=O)CC2)c(OC)c1	–	–	–	–	–
COc1cc2c(cc1NC(=S)Nc1cccc(C(F)(F)F)c1)oc1ccccc12	–	–	–	-5.7	–
COc1ccc(C2NC(=O)NC(O)(C(F)(F)F)C2C(=O)c2ccc(C)cc2)cc1 (stereo not given)	–	-7.6	–	–	–
O=C(CCCN1C(=O)C(c2ccccc2)Oc2cccnc21)NCCc1ccc(Cl)cc1 (stereo not given)	–	–	–	–	–
CCOC(=O)N1CCC(=NNc2ccnc3cc(Cl)ccc23)CC1	–	–	–	–	–
Cc1ccc(-c2ccc(CCC(=O)O)n2-c2ccc(C(=O)O)cc2)cc1	–	–	–	–	–
COc1ccc(CN(C)C(=O)c2cc(-c3ccccc3)nc3ccc(C)cc23)c(OC)c1OC	–	-7.2	–	–	–
COc1ccccc1/C=C1\SC(=O)N(CC(=O)N(C)C2CCS(=O)(=O)C2)C1=O (stereo not given)	–	–	–	–	–
CC1=C(C(=O)Nc2ccccc2C(=O)N2CCC(C)CC2)SCCO1	–	–	–	–	–
O=C(COC(=O)[C@H](Cc1ccccc1)N1C(=O)c2ccccc2C1=O)Nc1ccc2c(c1)OCO2	–	–	–	–	–
CCN1C(=O)/C(=C\N2CCN(C)CC2)SC1=S	–	–	–	-4.6	–
COc1ccc(CCN=C(N)NS(=O)(=O)c2ccc(C)c(C)c2)cc1	–	–	–	–	–
CCC(C)N1C(=O)/C(=C/c2c(NCCCOC(C)C)nc3c(C)cccn3c2=O)SC1=S (stereo not given)	–	·	·	-11	–
O=C1Nc2ccccc2/C1=C/c1cnc(-c2ccccc2)[nH]1	–	-7	–	–	–
O=C(Nc1nnc(-c2ccc(F)cc2)o1)c1cccc([N+](=O)[O-])c1	58	–	–	–	–
CN1CCN(C2=C(Cl)C(=O)C(c3cnc(N4CCCCC4)s3)=C(Cl)C2=O)CC1	–	-7.1	–	–	–
CNC[C@@H](CC1CCCCC1)NC[C@H](CC(C)C)NCCc1cccc(C(F)(F)F)c1	–	-7.3	–	–	–
CCCCC(=O)NC(=S)NNC(=O)CCc1ccccc1	49	–	–	–	–
SMILES	MrgX1 ag	RGS4 pot	RGS4 inh	MrgX1 antag	MrgX1 PAM
O=C(CCS(=O)(=O)Cc1ccc(Cl)cc1)NCCCN1CCN(c2ccccc2F)CC1	–	-10	–	–	–
CC(NC(=O)c1ccco1)c1nc(-c2ccccc2)no1 (stereo not given)	–	–	–	–	–
CS(=O)(=O)N(CC(=O)NCCSCc1ccco1)c1ccc(Cl)cc1	–	–	–	–	–
COCc1cc(=O)[nH]c(-c2ccccc2OC(F)(F)F)n1	–	–	–	–	–
CS(=O)(=O)N1CCC(C(=O)Nc2cccc([N+](=O)[O-])c2)CC1	–	–	–	–	–
COc1cccc2c1C(=O)C=C(C)C2=O	–	-7.1	–	-7.7	–
Cc1ccc(N(CC2CO2)S(=O)(=O)c2ccc([N+](=O)[O-])cc2)cc1 (stereo not given)	–	–	–	–	7.4
O=C(Nc1cccc(NC(=O)c2cncc(Br)c2)c1)c1cncc(Br)c1	–	–	–	–	–
CC(C)(C)C(=O)NC(=S)NNC(=O)c1ccc(-c2ccccc2)cc1	179	-7.5	–	–	–
CCc1cccc(CC)c1NC(=O)COC(=O)C1(C)CC1(Cl)Cl (stereo not given)	–	–	–	–	–
COc1cc(/C=C2\C(=N)N3N=C(S(C)(=O)=O)SC3=NC2=O)ccc1OCCOc1ccc(C)cc1	–	-7.2	–	–	–
COc1ccc2nc(CCN(C)C(=O)C3CCC(=O)N(Cc4cccc(F)c4)C3)[nH]c2c1 (stereo not given)	–	–	–	–	–
O=C(NCCCN1CCOCC1)c1cc(-c2ccc(Cl)s2)nc2ccccc12	–	–	–	-7.4	–
N#C/C(=C\c1cccnc1)c1nc2c(s1)CCCC2	–	–	–	-5.5	–
Cc1ccc(-c2nc3sc4c(c3c(=O)n2N)CCCC4)cc1	–	–	–	–	13
O=C1/C(=C\c2c(NCCOCCO)nc3ccccn3c2=O)SC(=S)N1Cc1ccco1	–	–	–	-15	–
O=C(NCCCN1CCCC1)c1ccc2c(c1)N(Cc1cccc(Cl)c1)C(=O)c1ccccc1S2=O (stereo not given)	–	–	–	–	–
CN(C(=O)CSc1nnc(CNC(=O)c2ccccc2)o1)c1ccccc1	–	–	–	–	–
COc1cc(/C=C2/C(C)=C(C#N)c3nc(N)c(C#N)c(C)c32)ccc1OCC(=O)O	–	–	–	–	–
O=[N+]([O-])c1ccc(S(=O)(=O)CC2CSc3nc4ccccc4n32)cc1 (stereo not given)	–	–	–	-5	–
Cc1cc2c(=O)n(C)c(SCC(=O)Nc3ccccc3C)nc2s1	–	–	–	–	–
Cc1ccc(-n2c(SCC(N)=O)nnc2-c2ccc(S(=O)(=O)N3CCCCC3)cc2)c(C)c1	–	-7.1	–	–	–
C=C1SC(=Nc2c(C)cccc2Cl)N(C(=O)c2sc3ccccc3c2Cl)C12CCCCC2	–	–	–	-5.1	–
O=C(Nc1ccc(C(=O)O)cc1)Nc1ccc([N+](=O)[O-])cc1	–	–	–	–	–
